The target in experiment [1] is Sodium-dependent dopamine transporter (Rattus norvegicus, UniProt P23977). Description: Displacement of [3H]WIN-35428 from DAT in Sprague-Dawley rat brain. In kind it is tissue-based. The procedure, abridged:
(§1)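 Male Sprague-Dawley rats (200-250 g); striata, midbrain or frontal cortex tissue used for competition binding. Final radioligand concentrations were 0.5 nM for DAT, 0.2 nM [³H]paroxetine for SERT and 0.5 nM [³H]nisoxetine for NET.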

The target in experiment [2] is Sodium-dependent serotonin transporter (Rattus norvegicus, UniProt P31652). Description: Displacement of [3H]paroxetine from SERT in Sprague-Dawley rat brain. In kind it is tissue-based. The procedure, abridged: as §1
Sodium-dependent serotonin transporter (Rattus norvegicus, UniProt P31652), sequence (P31652 whole entry): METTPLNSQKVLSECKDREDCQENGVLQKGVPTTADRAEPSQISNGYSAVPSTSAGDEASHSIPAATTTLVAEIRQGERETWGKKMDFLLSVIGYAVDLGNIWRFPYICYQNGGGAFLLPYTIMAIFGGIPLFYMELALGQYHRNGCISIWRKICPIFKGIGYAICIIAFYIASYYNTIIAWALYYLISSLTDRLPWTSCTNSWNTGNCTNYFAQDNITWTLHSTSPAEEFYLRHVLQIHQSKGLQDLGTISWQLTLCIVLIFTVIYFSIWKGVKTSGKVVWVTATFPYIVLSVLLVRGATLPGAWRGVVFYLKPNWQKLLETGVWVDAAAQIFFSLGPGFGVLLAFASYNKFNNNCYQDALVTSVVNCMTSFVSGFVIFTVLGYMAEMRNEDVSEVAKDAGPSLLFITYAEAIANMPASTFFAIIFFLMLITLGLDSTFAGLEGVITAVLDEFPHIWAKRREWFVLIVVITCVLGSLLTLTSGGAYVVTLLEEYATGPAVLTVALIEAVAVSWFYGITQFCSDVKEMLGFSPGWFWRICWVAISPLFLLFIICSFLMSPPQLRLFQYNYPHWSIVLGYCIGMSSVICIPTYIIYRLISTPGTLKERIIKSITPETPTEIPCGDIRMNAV
For experiment [3], the target named is Norepinephrine transporter (Rattus norvegicus, UniProt Q9WTR4). Briefly: Displacement of [3H]nisoxetine from NET in Sprague-Dawley rat brain. The experiment is classed as tissue-based. The procedure, abridged:
as §1

Experiment [4] has as its target Sodium-dependent dopamine transporter (Homo sapiens, UniProt Q01959). Description: Displacement of [125I]RTI-55 from human DAT expressed in HEK cells after 90 mins. The experiment is classed as cell-based, HEK293. The procedure, abridged:
(§2)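 Competition binding on human DAT or SERT stably expressed in HEK293 cells, using the nonselective radioligand [¹²⁵I]RTI-55.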

Experiment [5] addresses T1, Sodium-dependent serotonin transporter (Homo sapiens, UniProt P31645). Briefly: Displacement of [125I]RTI-55 from human SERT expressed in HEK cells after 90 mins. The experiment is classed as cell-based, HEK293. The procedure, abridged:
as §2

In experiment [6] the target is T1, Sodium-dependent serotonin transporter. Description: Inhibition of human SERT in HEK cells assessed as [3H]serotonin reuptake. In kind it is functional, cell-based, HEK293. The procedure, abridged: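 Human SERT stably expressed in HEK293 cells; the compound's block of radiolabelled serotonin reuptake was measured in these cells.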
Experiment [7] concerns the target T2, Sodium-dependent noradrenaline transporter (Homo sapiens, UniProt P23975). Description: Displacement of [125I]RTI-55 from human NET expressed in HEK cells after 90 mins. In kind it is cell-based, HEK293.
Experiment [8] deals with T2, Sodium-dependent noradrenaline transporter. Description: Inhibition of human NET in HEK cells assessed as [3H]norepinephrine reuptake. The experiment is classed as functional, cell-based, HEK293.

T1 sequence (P31645 whole entry): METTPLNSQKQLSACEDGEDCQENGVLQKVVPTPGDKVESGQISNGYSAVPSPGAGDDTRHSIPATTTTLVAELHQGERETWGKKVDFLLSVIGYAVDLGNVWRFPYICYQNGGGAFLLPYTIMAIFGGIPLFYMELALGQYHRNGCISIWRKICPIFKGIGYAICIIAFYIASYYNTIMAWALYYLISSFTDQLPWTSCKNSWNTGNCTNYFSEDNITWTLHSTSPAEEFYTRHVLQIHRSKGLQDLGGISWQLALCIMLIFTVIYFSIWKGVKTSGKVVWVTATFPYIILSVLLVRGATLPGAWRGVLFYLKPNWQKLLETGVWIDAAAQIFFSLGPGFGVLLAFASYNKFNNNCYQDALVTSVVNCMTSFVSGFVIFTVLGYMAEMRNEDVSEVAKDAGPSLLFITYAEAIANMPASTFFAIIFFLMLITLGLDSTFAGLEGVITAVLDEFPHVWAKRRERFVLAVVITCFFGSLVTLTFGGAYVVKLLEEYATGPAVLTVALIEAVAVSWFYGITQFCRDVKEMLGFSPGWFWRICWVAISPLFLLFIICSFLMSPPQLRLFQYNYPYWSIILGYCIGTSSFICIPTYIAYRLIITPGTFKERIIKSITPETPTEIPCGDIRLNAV
Sodium-dependent dopamine transporter (Homo sapiens, UniProt Q01959), sequence (Q01959 whole entry): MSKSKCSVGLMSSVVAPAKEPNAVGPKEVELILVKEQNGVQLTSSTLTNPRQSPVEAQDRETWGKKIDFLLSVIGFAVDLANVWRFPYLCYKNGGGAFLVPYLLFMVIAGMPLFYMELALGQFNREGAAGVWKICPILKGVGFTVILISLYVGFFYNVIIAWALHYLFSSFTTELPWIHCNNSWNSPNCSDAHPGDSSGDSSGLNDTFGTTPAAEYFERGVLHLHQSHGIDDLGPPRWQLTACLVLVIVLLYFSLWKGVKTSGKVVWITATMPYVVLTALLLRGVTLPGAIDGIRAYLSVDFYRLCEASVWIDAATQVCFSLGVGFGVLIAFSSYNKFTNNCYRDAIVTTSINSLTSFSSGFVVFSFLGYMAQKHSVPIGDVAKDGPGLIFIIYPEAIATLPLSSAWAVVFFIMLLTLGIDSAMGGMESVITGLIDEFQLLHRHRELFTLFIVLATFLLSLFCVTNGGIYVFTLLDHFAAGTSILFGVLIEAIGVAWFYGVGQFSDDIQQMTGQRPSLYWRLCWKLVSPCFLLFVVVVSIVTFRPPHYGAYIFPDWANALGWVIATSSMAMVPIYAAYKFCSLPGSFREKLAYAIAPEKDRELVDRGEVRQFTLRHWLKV
Norepinephrine transporter, sequence (Q9WTR4 whole entry): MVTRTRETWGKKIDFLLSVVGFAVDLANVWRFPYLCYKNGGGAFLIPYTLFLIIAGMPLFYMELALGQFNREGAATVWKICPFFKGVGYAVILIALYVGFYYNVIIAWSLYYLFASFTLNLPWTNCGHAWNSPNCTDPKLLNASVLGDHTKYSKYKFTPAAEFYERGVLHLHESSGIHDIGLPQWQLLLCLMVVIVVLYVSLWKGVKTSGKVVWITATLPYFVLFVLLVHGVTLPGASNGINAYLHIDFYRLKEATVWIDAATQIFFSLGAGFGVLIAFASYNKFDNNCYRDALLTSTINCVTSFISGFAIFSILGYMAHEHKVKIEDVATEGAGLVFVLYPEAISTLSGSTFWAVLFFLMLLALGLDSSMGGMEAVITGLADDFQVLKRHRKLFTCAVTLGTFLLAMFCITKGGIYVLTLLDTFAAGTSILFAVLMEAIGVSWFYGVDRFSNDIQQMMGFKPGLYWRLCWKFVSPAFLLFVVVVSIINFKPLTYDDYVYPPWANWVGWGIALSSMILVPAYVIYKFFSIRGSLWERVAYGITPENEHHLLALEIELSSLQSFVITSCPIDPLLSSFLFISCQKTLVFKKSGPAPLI
T2 sequence (P23975 whole entry): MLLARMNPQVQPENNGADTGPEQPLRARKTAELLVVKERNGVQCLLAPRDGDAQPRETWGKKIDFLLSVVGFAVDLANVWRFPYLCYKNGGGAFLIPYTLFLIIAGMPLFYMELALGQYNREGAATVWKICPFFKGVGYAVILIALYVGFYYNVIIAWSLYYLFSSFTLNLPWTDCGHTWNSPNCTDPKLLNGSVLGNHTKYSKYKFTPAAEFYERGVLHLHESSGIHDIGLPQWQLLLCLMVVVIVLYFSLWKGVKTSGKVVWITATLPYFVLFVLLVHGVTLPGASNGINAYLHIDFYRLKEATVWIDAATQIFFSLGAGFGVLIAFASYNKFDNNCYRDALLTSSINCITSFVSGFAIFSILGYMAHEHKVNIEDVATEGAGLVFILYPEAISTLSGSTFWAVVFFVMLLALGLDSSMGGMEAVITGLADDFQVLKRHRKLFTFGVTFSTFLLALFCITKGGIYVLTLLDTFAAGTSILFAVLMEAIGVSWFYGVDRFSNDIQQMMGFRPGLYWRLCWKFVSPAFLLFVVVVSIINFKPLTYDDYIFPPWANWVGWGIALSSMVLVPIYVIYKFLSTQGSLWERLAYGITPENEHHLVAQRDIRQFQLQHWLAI
Sodium-dependent dopamine transporter (Rattus norvegicus, UniProt P23977), sequence (P23977 whole entry): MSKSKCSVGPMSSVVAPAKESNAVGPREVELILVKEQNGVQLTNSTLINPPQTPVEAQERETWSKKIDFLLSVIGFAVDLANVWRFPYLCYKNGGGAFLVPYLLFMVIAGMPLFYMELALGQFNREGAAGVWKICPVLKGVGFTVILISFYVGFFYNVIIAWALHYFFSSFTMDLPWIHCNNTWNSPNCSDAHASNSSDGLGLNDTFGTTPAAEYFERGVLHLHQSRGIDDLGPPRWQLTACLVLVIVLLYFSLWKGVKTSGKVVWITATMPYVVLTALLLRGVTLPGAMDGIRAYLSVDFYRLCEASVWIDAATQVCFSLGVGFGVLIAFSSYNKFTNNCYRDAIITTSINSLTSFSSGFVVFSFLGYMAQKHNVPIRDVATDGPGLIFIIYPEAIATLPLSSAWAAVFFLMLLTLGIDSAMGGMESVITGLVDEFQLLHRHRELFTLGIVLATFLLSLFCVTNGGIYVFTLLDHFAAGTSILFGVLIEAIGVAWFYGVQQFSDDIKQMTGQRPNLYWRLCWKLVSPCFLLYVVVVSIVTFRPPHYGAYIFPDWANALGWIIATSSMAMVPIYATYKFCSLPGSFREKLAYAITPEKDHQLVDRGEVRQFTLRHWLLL

As to `COc1ccc(-c2cnc([C@H]3[C@@H](c4ccc(C)cc4)C[C@@H]4CC[C@H]3N4C)s2)cc1OC`, the results for the IC50 in experiment [1] and in experiment [6] were 83 nM and > 10 µM, respectively. The Ki in experiment [2] was > 2000 nM; in experiment [3] it was > 2000 nM; in experiment [4], 529 nM; in experiment [5] it was 7710 nM.
For the compound `COc1ccc(-c2cnc([C@H]3[C@@H](c4ccc(C)cc4)C[C@@H]4CC[C@H]3N4C)s2)cc1`, the IC50 is 15 nM in experiment [1], 6.8 µM in experiment [6] and 1810 nM in experiment [8]. In addition, the Ki was > 2000 nM in experiment [2]; > 2000 nM in experiment [3]; 53 nM in experiment [4]; 3670 nM in experiment [5]; 3.63 µM in experiment [7].
Regarding `Cc1ccc([C@H]2C[C@@H]3CC[C@H]([C@H]2c2ncc(-c4cccc([N+](=O)[O-])c4)s2)N3C)cc1`, the IC50 in experiment [1] was found to be 4 nM; in experiment [6] it was 2.38 µM. In addition, the Ki in experiment [2] was 10000 nM; in experiment [3] it was > 2000 nM; in experiment [4] it was 14 nM; in experiment [5] it was 580 nM.
On to `CN1[C@H]2CC[C@@H]1[C@@H](c1ncc(-c3ccccc3)s1)[C@@H](c1ccc(Cl)cc1)C2`, for which the IC50 was found to be 5.7 nM in experiment [1], 2.71 µM in experiment [6] and 750 nM in experiment [8]. Also, the Ki in experiment [2] was > 2000 nM; in experiment [3], 8560 nM; in experiment [4] it was 18 nM; in experiment [5], 2670 nM; in experiment [7] it was 1.84 µM.
For `CN1[C@H]2CC[C@@H]1[C@@H](c1ncc(-c3ccc(Cl)cc3)s1)[C@@H](c1ccc(Cl)cc1)C2`, the IC50 in experiment [1] came to 20 nM; in experiment [6] it was 4.4 µM. The Ki in experiment [2] is 903 nM; in experiment [3] it was > 2000 nM; in experiment [4], 28 nM; in experiment [5], 2390 nM.
As to `CN1[C@H]2CC[C@@H]1[C@@H](c1ncc(-c3cccc(Br)c3)s1)[C@@H](c1ccc(Cl)cc1)C2`, the IC50 in experiment [1] turned out to be 18 nM; in experiment [6] it was 4 µM. The Ki in experiment [2] was 280 nM; in experiment [3], > 2000 nM; in experiment [4] it was 39 nM; in experiment [5], 1500 nM.
For `CN1[C@H]2CC[C@@H]1[C@@H](c1ncc(-c3ccc([N+](=O)[O-])cc3)s1)[C@@H](c1ccc(Cl)cc1)C2`, the IC50 in experiment [1] is 20 nM; in experiment [6], 3.6 µM. The Ki in experiment [2] was 980 nM; in experiment [3] it was > 2000 nM; in experiment [4], 6.1 nM; in experiment [5], 1820 nM.
Take `COc1ccc(-c2cnc([C@H]3[C@@H](c4ccc(Cl)cc4)C[C@@H]4CC[C@H]3N4C)s2)cc1`: the IC50 was 14 nM in experiment [1] and 6.7 µM in experiment [6]. The Ki in experiment [2] was 800 nM; in experiment [3], > 2000 nM; in experiment [4], 8.6 nM; in experiment [5], 5200 nM.
In the case of `Cc1ccc([C@H]2C[C@@H]3CC[C@H]([C@H]2c2ncc(-c4ccc(Cl)cc4)s2)N3C)cc1`, the IC50 turned out to be 22 nM in experiment [1] and 0.377 µM in experiment [6]. For the same compound, the Ki in experiment [2] was 1110 nM; in experiment [3], > 2000 nM; in experiment [4] it was 212 nM; in experiment [5], 1320 nM.
As for `Cc1ccc([C@H]2C[C@@H]3CC[C@H]([C@H]2c2ncc(-c4ccc([N+](=O)[O-])cc4)s2)N3C)cc1`, the IC50 in experiment [1] amounted to 41 nM; in experiment [6] it was 3.17 µM. Further, the Ki in experiment [2] is 1690 nM; in experiment [3], > 2000 nM; in experiment [4] it was 140 nM; in experiment [5], 1640 nM.
Take `Cc1ccc([C@H]2C[C@@H]3CC[C@H]([C@H]2c2ncc(-c4ccc(F)cc4)s2)N3C)cc1`: the IC50 in experiment [1] stood at 12 nM; in experiment [6], 3.2 µM. Further, the inhibition constant Ki in experiment [2] was 2240 nM; in experiment [3] it was > 2000 nM; in experiment [4], 61 nM; in experiment [5], 1720 nM.
On to `Cc1ccc([C@H]2C[C@@H]3CC[C@H]([C@H]2c2ncc(-c4ccc(Br)cc4)s2)N3C)cc1`, for which the Ki stood at 130 nM in experiment [4] and 1870 nM in experiment [5]. Besides, in experiment [6], the IC50 turned out to be 1.84 µM.
In the case of `Cc1ccc([C@H]2C[C@@H]3CC[C@H]([C@H]2c2ncc(-c4ccc(Cl)c(Cl)c4)s2)N3C)cc1`, the IC50 is 102 nM in experiment [1], 4.4 µM in experiment [6] and 4000 nM in experiment [8]. Besides, the Ki was 190 nM in experiment [2]; > 2000 nM in experiment [3]; 105 nM in experiment [4]; 2940 nM in experiment [5]; > 6.1 µM in experiment [7].
In the case of `CN1[C@H]2CC[C@@H]1[C@@H](c1ncc(-c3ccc(Cl)c(Cl)c3)s1)[C@@H](c1ccc(Cl)cc1)C2`, the IC50 came to 440 nM in experiment [1] and 5.3 µM in experiment [6]. Also, the Ki in experiment [2] is 380 nM; in experiment [3], > 2000 nM; in experiment [4], 66 nM; in experiment [5], 2710 nM.
Regarding `CN1[C@H]2CC[C@@H]1[C@@H](c1ncc(-c3ccc(Br)cc3)s1)[C@@H](c1ccc(Cl)cc1)C2`, the Ki in experiment [2] is 840 nM; in experiment [3] it was > 2000 nM; in experiment [5], 5700 nM. Further, in experiment [6], the IC50 is 8.22 µM.
For `CN1[C@H]2CC[C@@H]1[C@@H](c1ncc(-c3cccc([N+](=O)[O-])c3)s1)[C@@H](c1ccc(Cl)cc1)C2`, the IC50 amounted to 5 nM in experiment [1] and 1.61 µM in experiment [6]. Besides, the Ki in experiment [2] is 301 nM; in experiment [3], > 2000 nM; in experiment [4] it was 7.7 nM; in experiment [5] it was 740 nM.
`COc1ccc(-c2cnc([C@H]3[C@@H](c4ccc(Cl)cc4)C[C@@H]4CC[C@H]3N4C)s2)cc1OC`: the IC50 in experiment [1] is 65 nM; in experiment [6], > 6.8 µM. The Ki is 1510 nM in experiment [2], > 2000 nM in experiment [3], 234 nM in experiment [4] and 3590 nM in experiment [5].
With `CN1[C@H]2CC[C@@H]1[C@@H](c1ncc(-c3ccc(F)cc3)s1)[C@@H](c1ccc(Cl)cc1)C2`, the IC50 in experiment [1] came to 6 nM; in experiment [6], 1.01 µM. Moreover, the Ki in experiment [2] is 371 nM; in experiment [3] it was > 2000 nM; in experiment [4], 12 nM; in experiment [5], 653 nM.
Turning to `Cc1ccc([C@H]2C[C@@H]3CC[C@H]([C@H]2c2ncc(-c4cccc(Br)c4)s2)N3C)cc1`, the figures for the IC50 in experiment [1] and in experiment [6] were 10 nM and 3.86 µM, respectively. Besides, the Ki was 312 nM in experiment [2], > 2000 nM in experiment [3], 12 nM in experiment [4] and 870 nM in experiment [5].
Regarding `COC(=O)[C@H]1[C@@H](c2ccccc2)C[C@@H]2CC[C@H]1N2C` [TROPARIL], in experiment [1], the IC50 is 23 nM. The same compound had a Ki in experiment [3] of 920 nM.

The values are drawn from ChEMBL document CHEMBL1146223, “Synthesis, monoamine transporter binding, properties, and functional monoamine uptake activity of 3beta-[4-methylphenyl and 4-chlorophenyl]-2 beta-[5-(substituted phenyl)thiazol-2-yl]tropanes” (J Med Chem, 2007).
